According to ChEMBL document CHEMBL5149984, “Discovery of HN37 as a Potent and Chemically Stable Antiepileptic Drug Candidate” (J Med Chem, 2021):

How the values were obtained:
[1] = Half life in Kunming mouse brain at 5 mg/kg, po measured upto 24 hrs by LC-MS/MS method; type: ADME, organism-based
Summary of the method: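 Male KM mice (18−24 g) fasted 12 h before and 2 h after dosing, given 5 mg/kg orally in 5% DMSO/5% Tween 80/90% normal saline (n = 3 per time point). Aortic blood taken at 0.25–24 h and whole brain collected. Acetonitrile extraction with internal standard, then LC−MS/MS. Bioavailability calculated against the 2 mg/kg i.v. arm.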

[2] = Tmax in Sprague-Dawley rat at 6 mg/kg, po measured upto 24 hrs by LC-MS/MS method; type: ADME, organism-based; settings: in vivo
Summary of the method: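 Male SD rats (180–220 g) dosed orally at 2, 6 and 20 mg/kg, handled like the mice: fasting, 5% DMSO/5% Tween 80/saline vehicle, acetonitrile extraction, LC-MS/MS of plasma. In a separate set at 6 mg/kg p.o., blood and brain were sampled together.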

[3] = AUC(0 to t) in Sprague-Dawley rat at 6 mg/kg, po measured upto 24 hrs by LC-MS/MS method; type: ADME, organism-based; set-up: dose 6 mg/kg, time < 24 hrs, route po; settings: in vivo
Summary of the method: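 Male SD rats (180−220 g) dosed orally at 2, 6 or 20 mg/kg in escalating fashion, handled as in the mouse study: 12 h fast, acetonitrile extraction of plasma, LC−MS/MS quantification. AUC0−t by trapezoidal method to the last measurable concentration.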

CYP3A4 = CYP3A4 (Homo sapiens, UniProt P08684); experiment: Ratio of IC50 for human liver microsome CYP3A4 using testosterone as substrate in absence of NADPH to IC50 for human liver microsome CYP3A4 using testosterone as substrate in presence of NADPH; settings: liver microsomes, probe testosterone, read-out: Ratio IC50
Summary of the method: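 Human liver microsomes preincubated 0.5 h with 0.10−50 μM compound, with or without NADPH, then CYP-specific probe substrates added (CYP3A4 with midazolam 1′-hydroxylation and with testosterone 6β-hydroxylation). Metabolites quantified by LC−MS/MS; % activity remaining computed against no-compound control. IC50 fitted by Probit model; ratio = IC50(−NADPH)/IC50(+NADPH).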

Cytochrome P450 2B6 = Cytochrome P450 2B6 (Homo sapiens, UniProt P20813); experiment: Time dependent inhibition of human liver microsome CYP2B6 preincubated for 0.5 hrs in absence of NADPH followed by substrate addition by LC-MS/MS method; type: ADME, microsomes
Summary of the method: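 Human liver microsomes preincubated 0.5 h with 0.10–50 μM test compound, with or without NADPH, then CYP-specific probe substrate added and incubation continued. Metabolite measured by LC-MS/MS; % activity remaining relative to no-compound control; IC50 fitted by Probit model. For CYP3A4, midazolam 1′-hydroxylation and testosterone 6β-hydroxylation were read separately.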

CYP1A2 = CYP1A2 (Homo sapiens, UniProt P05177); experiment: Ratio of IC50 for human liver microsome CYP1A2 in absence of NADPH to IC50 for human liver microsome CYP1A2 in presence of NADPH; settings: liver microsomes, read-out: Ratio IC50
CYP2C8 = CYP2C8 (Homo sapiens, UniProt P10632); experiment: Ratio of IC50 for human liver microsome CYP2C8 in absence of NADPH to IC50 for human liver microsome CYP2C8 in presence of NADPH; settings: liver microsomes, read-out: Ratio IC50
[4] = target: T1, Potassium voltage-gated channel subfamily KQT member 4 (Homo sapiens) (UniProt P56696); experiment: Agonist activity at human KCNQ4 channel expressed in CHO cells assessed as shift of half voltage of maximal activation at 0.1 uM by patch clamp method; type: cell-based; settings: filed as agonist
T1 sequence (whole entry): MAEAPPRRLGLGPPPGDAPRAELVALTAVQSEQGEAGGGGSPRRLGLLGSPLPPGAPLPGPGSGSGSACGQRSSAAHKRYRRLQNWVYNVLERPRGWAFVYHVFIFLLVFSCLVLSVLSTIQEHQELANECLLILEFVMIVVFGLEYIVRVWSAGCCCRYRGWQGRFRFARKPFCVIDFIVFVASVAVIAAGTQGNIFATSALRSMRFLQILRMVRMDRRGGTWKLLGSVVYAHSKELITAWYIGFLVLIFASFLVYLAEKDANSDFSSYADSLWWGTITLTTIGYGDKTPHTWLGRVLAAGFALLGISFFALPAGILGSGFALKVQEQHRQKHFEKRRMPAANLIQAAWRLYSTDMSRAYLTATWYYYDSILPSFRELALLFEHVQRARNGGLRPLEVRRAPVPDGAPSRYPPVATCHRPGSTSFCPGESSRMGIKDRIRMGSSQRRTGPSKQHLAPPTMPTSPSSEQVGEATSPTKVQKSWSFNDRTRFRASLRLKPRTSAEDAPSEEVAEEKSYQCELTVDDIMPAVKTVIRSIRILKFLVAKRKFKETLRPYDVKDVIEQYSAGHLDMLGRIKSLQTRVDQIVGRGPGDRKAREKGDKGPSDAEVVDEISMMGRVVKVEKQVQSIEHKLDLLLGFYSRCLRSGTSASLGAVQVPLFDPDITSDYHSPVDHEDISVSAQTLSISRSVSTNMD
Summary of the method: (§1)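 Whole-cell patch clamp at room temperature on CHO cells (DMEM/F12, 10% FBS) transiently co-transfected with EGFP and hKCNQ1, rKCNQ2, rKCNQ3 A278T, hKCNQ4 or hKCNQ5; KCNQ2/3 at 1:1 cDNA ratio. Pipette solution 145 mM KCl, 5 mM MgATP, pH 7.3; bath 140 mM NaCl, 5 mM KCl, pH 7.4, under perfusion. V1/2 from Boltzmann fits; I/I0 is current amplitude with versus without compound; n = 4−6.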

[5] = target: T1, Potassium voltage-gated channel subfamily KQT member 4 (Homo sapiens); experiment: Agonist activity at human KCNQ4 channel expressed in CHO cells assessed as amplitude change of outward current at 0.1 uM by patch clamp method; type: cell-based; settings: filed as agonist; summary of the method: as §1
[6] = target: T1, Potassium voltage-gated channel subfamily KQT member 4 (Homo sapiens); experiment: Agonist activity at human KCNQ4 channel expressed in CHO cells assessed as shift of half voltage of maximal activation at 10 uM by patch clamp method; type: cell-based; settings: filed as agonist; summary of the method: as §1

Cytochrome P450 2B6, sequence (P20813 whole entry): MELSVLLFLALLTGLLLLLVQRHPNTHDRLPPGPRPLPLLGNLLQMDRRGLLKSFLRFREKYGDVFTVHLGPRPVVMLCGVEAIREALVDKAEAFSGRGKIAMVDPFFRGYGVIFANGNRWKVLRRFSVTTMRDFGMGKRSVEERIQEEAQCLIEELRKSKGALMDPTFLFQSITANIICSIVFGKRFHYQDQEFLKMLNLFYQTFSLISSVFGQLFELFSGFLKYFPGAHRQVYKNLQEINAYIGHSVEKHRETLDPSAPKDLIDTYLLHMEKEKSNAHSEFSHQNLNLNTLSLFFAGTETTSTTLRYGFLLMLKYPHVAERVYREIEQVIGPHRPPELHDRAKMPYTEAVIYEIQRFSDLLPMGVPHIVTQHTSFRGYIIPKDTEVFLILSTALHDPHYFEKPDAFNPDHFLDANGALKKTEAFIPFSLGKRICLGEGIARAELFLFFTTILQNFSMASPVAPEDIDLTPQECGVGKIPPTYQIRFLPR
CYP1A2, sequence (P05177 whole entry): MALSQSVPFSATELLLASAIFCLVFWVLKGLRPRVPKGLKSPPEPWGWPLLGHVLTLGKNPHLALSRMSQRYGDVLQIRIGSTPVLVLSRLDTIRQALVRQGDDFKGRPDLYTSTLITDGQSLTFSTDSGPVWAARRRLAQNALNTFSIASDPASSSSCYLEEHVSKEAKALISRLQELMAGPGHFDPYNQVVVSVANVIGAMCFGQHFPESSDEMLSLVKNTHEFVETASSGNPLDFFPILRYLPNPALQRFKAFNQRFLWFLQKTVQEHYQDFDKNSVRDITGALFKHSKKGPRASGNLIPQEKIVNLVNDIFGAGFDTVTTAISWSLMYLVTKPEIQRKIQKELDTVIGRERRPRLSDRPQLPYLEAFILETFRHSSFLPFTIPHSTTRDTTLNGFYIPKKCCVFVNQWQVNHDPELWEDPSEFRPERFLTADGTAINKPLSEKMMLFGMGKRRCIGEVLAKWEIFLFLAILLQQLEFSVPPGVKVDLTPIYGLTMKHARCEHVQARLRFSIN
CYP3A4, sequence (P08684 whole entry): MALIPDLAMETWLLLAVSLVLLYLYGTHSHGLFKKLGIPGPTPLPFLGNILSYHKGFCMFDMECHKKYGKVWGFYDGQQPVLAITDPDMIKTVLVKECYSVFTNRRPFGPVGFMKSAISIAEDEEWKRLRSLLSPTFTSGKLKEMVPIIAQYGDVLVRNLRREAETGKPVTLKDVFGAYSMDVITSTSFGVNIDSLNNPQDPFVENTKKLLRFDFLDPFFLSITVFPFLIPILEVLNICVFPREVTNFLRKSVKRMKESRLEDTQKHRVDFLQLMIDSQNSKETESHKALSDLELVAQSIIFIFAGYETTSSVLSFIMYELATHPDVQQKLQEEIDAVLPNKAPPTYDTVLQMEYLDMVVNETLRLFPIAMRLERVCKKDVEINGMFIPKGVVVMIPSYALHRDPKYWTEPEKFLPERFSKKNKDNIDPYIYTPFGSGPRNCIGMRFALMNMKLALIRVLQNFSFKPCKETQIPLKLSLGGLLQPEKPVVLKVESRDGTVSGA
CYP2C8, sequence (P10632 whole entry): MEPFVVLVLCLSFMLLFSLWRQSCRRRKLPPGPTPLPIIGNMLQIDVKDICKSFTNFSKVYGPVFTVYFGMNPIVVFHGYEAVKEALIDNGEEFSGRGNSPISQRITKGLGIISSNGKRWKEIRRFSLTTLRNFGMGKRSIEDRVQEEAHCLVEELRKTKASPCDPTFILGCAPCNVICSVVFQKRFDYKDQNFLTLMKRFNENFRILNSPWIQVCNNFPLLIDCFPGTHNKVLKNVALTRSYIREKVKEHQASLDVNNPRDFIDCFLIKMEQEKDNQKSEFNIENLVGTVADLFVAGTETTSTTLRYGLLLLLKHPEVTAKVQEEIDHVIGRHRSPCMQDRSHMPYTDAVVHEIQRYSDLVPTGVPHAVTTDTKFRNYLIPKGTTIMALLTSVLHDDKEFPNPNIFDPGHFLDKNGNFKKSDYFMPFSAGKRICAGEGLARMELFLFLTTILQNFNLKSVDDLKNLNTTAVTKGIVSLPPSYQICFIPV

| SMILES | half-life [1] [h] | Tmax [2] [h] | AUC(0-t) at 24 h [3] [ng·h/mL] | IC50 shift (CYP3A4) | IC50 (Cytochrome P450 2B6) [µM] | IC50 shift (CYP1A2) | IC50 shift (CYP2C8) | Activity [4] [mV] | Activity [5] | Activity [6] [mV] |
| --- | --- | --- | --- | --- | --- | --- | --- | --- | --- | --- |
| C#CCN(Cc1ccc(F)cc1)c1cc(C)c(NC(=O)OC)c(C)c1 | 1.95 | 0.67 | 1130 | < 1.5 | 141 | > 1.5 | > 1.5 | -56.6 | 3.76 |  |
| CCOC(=O)Nc1ccc(NCc2ccc(F)cc2)cc1N [EZOGABINE] |  |  |  |  |  |  |  |  |  | -34.1 |
